One test relates to A2780. Nature of the test: Cytotoxicity against human A2780 cells after 4 days by MTT assay. It is filed as functional, cell-based. In general terms: Formazan colour is commonly taken as a measure of viable cells.
The target of test [1] is T1, Tyrosine-protein phosphatase non-receptor type 1 (Homo sapiens) (UniProt P18031).
T1 sequence (whole entry): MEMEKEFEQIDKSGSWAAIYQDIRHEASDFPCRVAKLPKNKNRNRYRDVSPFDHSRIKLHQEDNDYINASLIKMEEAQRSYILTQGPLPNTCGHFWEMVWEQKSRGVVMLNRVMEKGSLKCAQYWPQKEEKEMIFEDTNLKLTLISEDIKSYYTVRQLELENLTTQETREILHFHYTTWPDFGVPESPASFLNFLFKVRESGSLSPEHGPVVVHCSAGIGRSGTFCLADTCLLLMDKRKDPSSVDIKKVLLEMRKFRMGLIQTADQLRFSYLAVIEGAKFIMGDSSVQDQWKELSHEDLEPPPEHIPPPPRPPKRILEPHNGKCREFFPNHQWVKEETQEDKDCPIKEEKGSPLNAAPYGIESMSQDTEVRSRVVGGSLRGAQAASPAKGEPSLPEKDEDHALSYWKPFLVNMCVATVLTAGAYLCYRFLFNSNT
Nature of the test: Inhibition of GST-tagged human PTP1B.

In test [2] the test system is Human immunodeficiency virus 1. Nature of the test: Antiviral activity against HIV-1 NL4-3 expressing VSV-G envelope infected in human 293T cells assessed as inhibition of viral replication after 48 hrs by Luciferase reporter gene assay. It is filed as functional, organism-based. An outline of the steps: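 VSV-G-pseudotyped, env-deficient pNL4-3.luc.R-E- virions made by calcium phosphate cotransfection of 293 cells, then filtered. Virions quantified by p24 ELISA and diluted to 0.2 ng p24/mL. Compounds added 15 min before virus, with solvent-only blank. Luciferase in lysates read 48 h post-infection. Zidovudine served as positive control.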

SMILES strings stand for the structures. Active and inactive are the calls of the source. The calls are words filed in the database; no cut-off is given here.

As a reminder, the IC50 is the concentration at which inhibition is half-maximal.

As for `CC1(C)CC[C@]2(CO)CC[C@]3(C)C(=CC[C@@H]4[C@@]5(C)CC[C@H](O)C(C)(C)[C@@H]5CC[C@]43C)[C@@H]2C1`, the outcome (with A2780; in test [2]) was inactive. In addition, the inhibition result in test [1] was “inactive”.

On to `CCCCCCCCCC/C=C\CCCCCC(=O)OC(CO)CO`, for which the result (with A2780; in test [2]) was inactive. The inhibition result in test [1] was “inactive”.

As for `C=C(C)[C@@H](CC[C@H](C)[C@@H]1CC[C@]2(C)C3=C(CC[C@@]12C)[C@@]1(C)CC[C@H](O)C(C)(C)[C@@H]1CC3=O)OO`, in the test with A2780, the result was inactive. Also, the inhibition result in test [1] and in test [2] was “inactive” in each case.

For the molecule `CCCCCCCCCCCCCCCC(=O)OCC(O)CO` (stereo not given), the outcome (in the test on A2780; in test [2]) was inactive. For the same molecule, the inhibition entry in test [1] is “inactive”.

As for `CC1=C2C=C3CC[C@@H]4C(C)(C)[C@H](O)CC[C@@]4(C)[C@@H]3C[C@H]2OC1=O`, the outcome (in the test with A2780; in test [2]) was inactive. Further, the inhibition entry in test [1] was “inactive”.

On to `C[C@@H](C/C=C/C(C)(C)OO)[C@@H]1CC[C@]2(C)C3=C(CC[C@@]12C)[C@@]1(C)CC[C@H](O)C(C)(C)[C@@H]1CC3=O`, for which the outcome in the test on A2780 was inactive. For the same molecule, the inhibition result in test [1] and in test [2] was “inactive” throughout.

For the molecule `C/C1=C\[C@@H]2[C@H](CC[C@@]3(C)O[C@@H]3[C@H]3[C@@H](O)[C@@H](C)C[C@]3(OC(=O)/C=C/c3ccccc3)C1=O)C2(C)C` [JOLKINOL B], the outcome in the test with A2780 was inactive. The inhibition result in test [1] is “inactive”. For the same molecule, in test [2] (Human immunodeficiency virus 1, NL4-3, HEK-293T), the IC50 was found to be 12.6 µM.

Consider `O=C(O)/C=C/c1ccccc1`, for which the outcome (in the test on A2780; in test [2]) was inactive. For the same molecule, the inhibition entry in test [1] is “inactive”.

`COc1cc2ccc(=O)oc2cc1O`: the outcome (in the test with A2780; in test [2]) was inactive. Besides, the inhibition entry in test [1] is “inactive”.

Turning to `C=C(C)[C@H](CC[C@@H](C)[C@@H]1CC[C@]2(C)C3=C(CC[C@@]12C)[C@@]1(C)CC[C@H](O)C(C)(C)[C@@H]1CC3=O)OO`, in the test on A2780, the outcome was inactive. In addition, the inhibition result in test [1] and in test [2] was “inactive” throughout.

As for `C=C(C)[C@H](CC[C@H](C)[C@@H]1CC[C@]2(C)C3=C(CC[C@@]12C)[C@@]1(C)CC[C@H](O)C(C)(C)[C@@H]1CC3=O)OO`, the result in the test on A2780 was inactive. Further, the inhibition entry in test [1] and in test [2] was “inactive” in each case.

For `CC1=C2C=C3CC[C@@H]4C(C)(C)C(=O)CC[C@@]4(C)[C@@H]3C[C@H]2OC1=O`, the outcome (in the test with A2780; in test [2]) was inactive. In addition, the inhibition result in test [1] is “inactive”.

`C=C(C)[C@H](O)CC[C@H](C)[C@@H]1CC[C@]2(C)C3=CC[C@H]4C(C)(C)[C@@H](O)CC[C@]4(C)C3=CC[C@@]12C`: the result in the test on A2780 was inactive. In addition, the inhibition entry in test [1] and in test [2] was “inactive” each time.

For the molecule `C=C(C)[C@H](O)CC[C@H](C)[C@@H]1CC[C@]2(C)C3=C(CC[C@@]12C)[C@@]1(C)CC[C@H](O)C(C)(C)[C@@H]1CC3`, in the test on A2780, the result was inactive. In addition, the inhibition entry in test [1] and in test [2] was “inactive” each time.

Regarding `CCCCC/C=C/C=C\C(=O)O[C@H]1C(C)=C[C@]23C(=O)[C@@H](C=C(COC(C)=O)[C@@H](O)[C@]12O)[C@H]1[C@@H](C[C@H]3C)C1(C)C`, the outcome (with A2780; in test [2]) was inactive. Also, the inhibition entry in test [1] is “inactive”.

As to `CC1=C2C=C3CC[C@@H]4C(C)(C)[C@@H](O)CC[C@@]4(C)[C@@H]3C[C@H]2OC1=O`, the result (with A2780; in test [2]) was inactive. For the same molecule, in test [1], the inhibition entry was “inactive”.

Consider `COc1ccc(C(=O)OCCc2ccc(O)cc2)cc1`, for which the result (in the test on A2780; in test [2]) was inactive. The inhibition result in test [1] was “inactive”.

Regarding `CC(=O)O[C@H]1CC[C@@]2(C)[C@@H]3C[C@@H]4OC(=O)C(C)=C4C=C3CC[C@@H]2C1(C)C`, the outcome (with A2780; in test [2]) was inactive. Further, the inhibition result in test [1] is “inactive”.

On to `CC(=O)O[C@]12C[C@H](C)[C@H](O)[C@@H]1/C=C(\C)CC[C@H]1[C@@H](/C=C(\C)C2=O)C1(C)C`, for which the outcome (in the test with A2780; in test [2]) was inactive. Besides, the inhibition result in test [1] was “inactive”.

As for `C[C@@H](C/C=C/C(C)(C)OO)[C@@H]1CC[C@]2(C)C3=C(C(=O)C[C@@]12C)[C@@]1(C)CC[C@H](O)C(C)(C)[C@@H]1CC3=O`, in the test on A2780, the result was inactive. Also, the inhibition entry in test [1] and in test [2] was “inactive” each time.

For `CC[C@H](CC[C@@H](C)[C@H]1CC[C@H]2[C@@H]3CC=C4C[C@@H](O)CC[C@]4(C)[C@H]3CC[C@]12C)C(C)C`, the result (in the test with A2780; in test [2]) was inactive. For the same molecule, the inhibition entry in test [1] was “inactive”.

Regarding `C/C1=C\[C@@H]2[C@H](CC[C@@]3(C)O[C@@H]3[C@H]3[C@@H](O)[C@@H](C)C[C@]3(OC(=O)c3ccccc3)C1=O)C2(C)C`, the result (in the test on A2780; in test [2]) was inactive. For the same molecule, the inhibition entry in test [1] is “inactive”.

With `C[C@H]1[C@H](C)CC[C@]2(CO)CC[C@]3(C)C(=CC[C@@H]4[C@@]5(C)CC[C@H](O)C(C)(C)[C@@H]5CC[C@]43C)[C@H]12`, the outcome (in the test on A2780; in test [2]) was inactive. Moreover, the inhibition result in test [1] was “inactive”.

Take `C=C(C)[C@@H]1CC[C@]2(CO)CC[C@]3(C)[C@H](CC[C@@H]4[C@@]5(C)CC[C@H](O)C(C)(C)[C@@H]5CC[C@]43C)[C@@H]12` [BETULIN]: the IC50 with A2780 (A2780, 96 h) came out at 6.1 µM. Moreover, the inhibition entry in test [1] was “inactive”. Also, in test [2], the outcome was inactive.

Consider `CCCCCCCCCCCCCCCCCCCCCCCCCCCCCCO`, for which the result (with A2780; in test [2]) was inactive. Further, the inhibition result in test [1] was “inactive”.

These data come from ChEMBL document CHEMBL1154243, “Chemical Constituents of the Roots of Euphorbia micractina” (J Nat Prod, 2009).
